Experimental data collected from several papers.
Target: Serine/threonine-protein kinase Nek6 (NEK6, Homo sapiens, UniProt Q9HC98)

Compound	test	conditions	quantity	value
CC/C(=N\NC(=O)NCc1cccc(O)c1)c1ccc(O)c(C)c1O	enzyme activity, inhibitor	0.1 µM	inhibition	0.2%
Cc1cc(-n2nc(Cc3cc(F)cc(C(F)(F)F)c3)nc2C)ccc1C(N)=O	cell-free assay, competition with immobilised ligand	1 µM	remaining binding	95%
CCN(CC)CCNC(=O)c1c(C)[nH]c(/C=C2\C(=O)Nc3ccc(F)cc32)c1C	enzyme activity, inhibitor	10 µM	inhibition	-9%
FC(F)(F)Oc1cccc(-c2cnc3ccc(-c4ccncc4)nn23)c1	enzyme activity, inhibitor, radiometric	5 µM	activity vs control	93%
CNC(=O)c1cc(Oc2ccc(NC(=O)Nc3ccc(Cl)c(C(F)(F)F)c3)cc2)ccn1	enzyme activity, inhibitor	10 µM	inhibition	-16%
CN(c1ncccc1CNc1nc(Nc2ccc3c(c2)CC(=O)N3)ncc1C(F)(F)F)S(C)(=O)=O	enzyme activity, inhibitor	1 µM	inhibition	11.8%
O=C1Nc2ccc(Cl)cc2C1=Cc1cc(Cl)c(O)c(Cl)c1	cell-free assay	0.5 µM	remaining signal	104%
CC(C)CC(=O)N1CCc2nc(-c3ccc(Br)cc3)nc(N(C)Cc3ccccc3)c2C1	cell-free assay, competition with immobilised ligand	0.1 µM	remaining binding	100%
COc1cc2ncnc(Nc3ccc(Oc4ccccc4)cc3C)c2cc1OC	enzyme activity, inhibitor	1 µM	inhibition	-8%
C[C@H](c1ccnc(Nc2nc3ccc(-c4cc(N(C)C)ncn4)cc3[nH]2)c1)N1CCN(C(=O)CC(F)(F)F)CC1	cell-free assay, competition with immobilised ligand	0.1 µM	remaining binding	83%
COc1cc(/C=C/C(=O)CC(=O)/C=C/c2ccc(O)c(OC)c2)ccc1O	enzyme activity, inhibitor	1 µM	activity vs control	97%
CCOCCn1cc(C(=O)Nc2ccc(-n3nc(-c4cccnc4)cc3C(F)(F)F)cn2)ccc1=O	cell-free assay, competition with immobilised ligand	1 µM	remaining binding	96%
Cc1cc(NC(=O)c2cccc3cc(-c4cccc5[nH]nc(N)c45)ccc23)ccc1F	enzyme activity, inhibitor	0.1 µM	activity vs control	99%
